# Laboratory results reported in paper PMC6959494 (Egyptian journal of chemistry, 2018).
# Where two headings read alike, the source gives them in different places.
# What was measured:
# [1] = test system: S. aureus SH1000 sensitive strain; experiment: MIC against S. aureus SH1000 sensitive strain; format: cell-based, Staphylococcus aureus; settings: for MIC: Staphylococcus aureus, read-out: MIC S. aureus Sensitive SH1000
# S. pneumonia PheRS = S. pneumonia PheRS (Streptococcus pneumoniae, UniProt Q97S36); experiment: tRNA aminoacylation scintillation proximity assay, S. pneumonia PheRS; format: biochemical
# Summary of the method: (§1)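 E. coli tRNA was added and incubated 1 h at 37 °C, then stopped with EDTA. Poly-L-lysine yttrium silicate SPA beads in citric acid were added for 1 h before scintillation counting. DMSO-only controls were included, and IC50 came from a sigmoidal dose-response fit.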
# P. aeruginosa PheRS = P. aeruginosa PheRS (Pseudomonas aeruginosa, UniProt Q9I0A3); experiment: tRNA aminoacylation scintillation proximity assay, P. aeruginosa PheRS; format: biochemical
# Summary of the method: as §1
# [2] = test system: E. coli ATCC 25922 sensitive; experiment: MIC by microbroth dilution; format: cell-based
# Summary of the method: (§2)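 Broth microdilution per international standard ISO […]. The panel covered clinical isolates and NCTC/ATCC control organisms, including resistant phenotypes, and ampicillin was run alongside as comparator.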
# [3] = test system: E. faecalis NCTC 12201 vanA resistant; experiment: MIC by microbroth dilution; format: cell-based, Enterococcus faecalis
# Summary of the method: as §2
# [4] = test system: P. mirabilis NCTC 10975 sensitive; experiment: MIC by microbroth dilution; format: cell-based, Proteus mirabilis
# Summary of the method: as §2
# A.baumannii572 sensitive = experiment: MIC by microbroth dilution; format: cell-based, Acinetobacter baumannii
# Summary of the method: as §2
# [5] = test system: P. aeruginosa ATCC 27853 sensitive; experiment: MIC by microbroth dilution; format: cell-based, Pseudomonas aeruginosa
# Summary of the method: as §2
# [6] = test system: S. aureus NCTC 12493 mecA resistant; experiment: MIC by microbroth dilution; format: cell-based
# Summary of the method: as §2
# [7] = test system: E. faecalisATCC 29212 sensitive; experiment: MIC by microbroth dilution; format: cell-based, Enterococcus faecalis
# Summary of the method: as §2
# [8] = test system: K. pneumoniae 21856 sensitive; experiment: MIC by microbroth dilution; format: cell-based, Klebsiella pneumoniae
# Summary of the method: as §2
# [9] = test system: S. aureus ATCC 29213 sensitive; experiment: MIC by microbroth dilution; format: cell-based
# Summary of the method: as §2
# [10] = test system: B.cepacia NCTC 10661 sensitive; experiment: MIC by microbroth dilution; format: cell-based
# Summary of the method: as §2
# [11] = test system: E. faecalis ATCC 51299 vanB resistant; experiment: MIC by microbroth dilution; format: cell-based, Enterococcus faecalis
# Summary of the method: as §2
# [12] = test system: S.enteritidis8204 sensitive; experiment: MIC by microbroth dilution; format: cell-based, Salmonella enteritidis
# Summary of the method: as §2
# [13] = test system: E. faecium 16568 sensitive; experiment: MIC by microbroth dilution; format: cell-based; settings: Enterococcus faecium
# Summary of the method: as §2
# [14] = test system: the tested bacteria (variety of clinically important pathogens); experiment: MIC by microbroth dilution, summary in text for the panel of pathogens; format: cell-based; settings: read-out: MIC, no inhibitory activity
# [15] = test system: E. faecalis sensitive and vanA and vanB resistant strains; experiment: MIC by microbroth dilution, summary in text for E. faecalis strains; format: cell-based; settings: Enterococcus faecalis, read-out: moderate inhibitory activity (MIC)
# Summary of the method: as §2
# [16] = Enterococcus faecalis, NCTC12201
# [17] = Pseudomonas aeruginosa, ATCC27853
# [18] = Staphylococcus aureus, NCTC12493
# [19] = Enterococcus faecalis, ATCC29212
# [20] = Staphylococcus aureus, ATCC29213
# [21] = Enterococcus faecalis, ATCC51299
# P. aeruginosa PheRS, sequence (Q9I0A3 whole entry): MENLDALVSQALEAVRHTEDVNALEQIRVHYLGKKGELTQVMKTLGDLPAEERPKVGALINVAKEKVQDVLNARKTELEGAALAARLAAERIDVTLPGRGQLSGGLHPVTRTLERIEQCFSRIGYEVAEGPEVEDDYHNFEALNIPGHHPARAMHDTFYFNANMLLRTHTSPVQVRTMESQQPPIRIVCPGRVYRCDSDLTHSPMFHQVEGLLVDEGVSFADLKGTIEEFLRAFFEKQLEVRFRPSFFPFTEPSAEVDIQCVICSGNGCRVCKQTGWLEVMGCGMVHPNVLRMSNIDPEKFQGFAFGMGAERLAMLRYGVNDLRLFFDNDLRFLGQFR
# P. aeruginosa PheRS, sequence (Q9I0A4 whole entry partner): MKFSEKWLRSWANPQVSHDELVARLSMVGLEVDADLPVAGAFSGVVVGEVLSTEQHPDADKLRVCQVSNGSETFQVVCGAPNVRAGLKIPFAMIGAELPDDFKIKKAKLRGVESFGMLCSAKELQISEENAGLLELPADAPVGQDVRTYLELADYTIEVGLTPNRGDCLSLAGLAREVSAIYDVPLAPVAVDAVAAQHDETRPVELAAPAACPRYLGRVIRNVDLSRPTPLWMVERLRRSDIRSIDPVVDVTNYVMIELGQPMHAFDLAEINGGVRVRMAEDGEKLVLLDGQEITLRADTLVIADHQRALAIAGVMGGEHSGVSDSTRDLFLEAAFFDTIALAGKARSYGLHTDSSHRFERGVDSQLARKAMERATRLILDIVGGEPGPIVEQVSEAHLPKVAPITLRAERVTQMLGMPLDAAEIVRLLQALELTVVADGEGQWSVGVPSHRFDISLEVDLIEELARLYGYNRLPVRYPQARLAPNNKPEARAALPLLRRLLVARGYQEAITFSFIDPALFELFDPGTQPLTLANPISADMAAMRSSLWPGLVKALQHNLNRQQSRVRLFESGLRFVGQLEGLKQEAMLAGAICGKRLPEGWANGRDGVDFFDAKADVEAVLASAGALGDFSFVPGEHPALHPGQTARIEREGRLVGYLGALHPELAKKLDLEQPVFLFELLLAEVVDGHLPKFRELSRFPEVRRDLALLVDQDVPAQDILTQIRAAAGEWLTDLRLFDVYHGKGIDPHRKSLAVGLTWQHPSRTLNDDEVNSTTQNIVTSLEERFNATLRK
# S. pneumonia PheRS, sequence (Q97S36 whole entry): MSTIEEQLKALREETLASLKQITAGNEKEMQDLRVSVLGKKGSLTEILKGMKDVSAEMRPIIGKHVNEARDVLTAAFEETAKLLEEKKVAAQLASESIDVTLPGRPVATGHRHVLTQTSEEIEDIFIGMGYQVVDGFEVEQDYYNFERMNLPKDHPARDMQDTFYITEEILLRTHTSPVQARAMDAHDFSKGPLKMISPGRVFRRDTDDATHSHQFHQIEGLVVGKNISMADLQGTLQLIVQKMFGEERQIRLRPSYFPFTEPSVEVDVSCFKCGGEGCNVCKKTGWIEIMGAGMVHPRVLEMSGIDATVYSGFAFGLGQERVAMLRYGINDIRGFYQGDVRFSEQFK
# S. pneumonia PheRS, sequence (Q97S34 whole entry, further chain): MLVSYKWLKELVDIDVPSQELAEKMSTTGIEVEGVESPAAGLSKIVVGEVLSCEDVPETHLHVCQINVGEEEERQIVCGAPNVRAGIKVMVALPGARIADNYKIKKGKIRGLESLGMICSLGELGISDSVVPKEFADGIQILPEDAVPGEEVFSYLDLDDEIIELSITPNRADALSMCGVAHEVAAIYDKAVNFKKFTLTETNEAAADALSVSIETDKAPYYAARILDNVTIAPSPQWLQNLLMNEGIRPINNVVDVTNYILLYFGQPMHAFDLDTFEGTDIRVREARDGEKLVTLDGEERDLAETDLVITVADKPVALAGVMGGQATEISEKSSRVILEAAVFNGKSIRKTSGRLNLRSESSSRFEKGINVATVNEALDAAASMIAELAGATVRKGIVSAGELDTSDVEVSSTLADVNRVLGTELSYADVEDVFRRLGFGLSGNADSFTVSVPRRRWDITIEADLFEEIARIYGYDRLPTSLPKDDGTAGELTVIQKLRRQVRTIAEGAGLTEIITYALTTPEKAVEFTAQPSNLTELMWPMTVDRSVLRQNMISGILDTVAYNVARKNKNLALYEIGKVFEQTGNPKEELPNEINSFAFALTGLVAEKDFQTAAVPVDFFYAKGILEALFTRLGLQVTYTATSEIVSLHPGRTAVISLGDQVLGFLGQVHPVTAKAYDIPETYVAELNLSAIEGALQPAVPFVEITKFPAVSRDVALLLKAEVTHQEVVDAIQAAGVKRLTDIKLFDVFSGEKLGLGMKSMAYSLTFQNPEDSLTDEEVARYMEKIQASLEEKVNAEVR
SMILES,MIC [1],IC50 (S. pneumonia PheRS),IC50 (P. aeruginosa PheRS),"MIC ([2]; Escherichia coli, ATCC25922)","MIC [3, 16]","MIC ([4]; Proteus mirabilis, NCTC10975)",MIC (A.baumannii572 sensitive; Acinetobacter baumannii),"MIC [5, 17]",MIC [13],"MIC [6, 18]","MIC [7, 19]",MIC [14],MIC ([8]; Klebsiella pneumoniae),"MIC [9, 20]","MIC [11, 21]",MIC ([12]; Salmonella enterica),other results
"COc1cc(OC)cc(C(=O)Nc2nnc(CCn3cnc4ccccc43)s2)c1 [11a, N-(5-(2-(1H-benzimidazol-1-yl)ethyl)-1,3,4-thiadiazol-2-yl)-3,5-dimethoxybenzamide]",> 128 µg/mL,345 µM,742 µM,,,,,,,,,,,,,,
"O=C(Nc1nnc(CCn2cnc3ccccc32)s1)c1ccc(F)cc1 [11b, N-(5-(2-(1H-benzimidazol-1-yl)ethyl)-1.3.4-thiadiazol-2-yl)-4fluorobenzamide]",,,,,,,,,,,,,,,,,"MIC S. aureus Sensitive SH1000 ([1]; S. aureus SH1000 sensitive strain): >128 µg/mL; MIC ([2]; E. coli ATCC 25922 sensitive): >128 µg/mL; IC50 (S. pneumonia PheRS; read-out: S. pneumonia PheRS IC50, aminoacylation SPA, 0.2 μM enzyme): 685 µM; MIC ([3]; E. faecalis NCTC 12201 vanA resistant): 32 µg/mL; MIC ([4]; P. mirabilis NCTC 10975 sensitive): >128 µg/mL; MIC (A.baumannii572 sensitive; A.baumannii572 sensitive): >128 µg/mL; MIC ([5]; P. aeruginosa ATCC 27853 sensitive): >128 µg/mL; IC50 (P. aeruginosa PheRS; read-out: P. aeruginosa PheRS IC50, aminoacylation SPA, 0.08 μM enzyme): 907 µM; MIC ([6]; S. aureus NCTC 12493 mecA resistant): 128 µg/mL; MIC ([7]; E. faecalis ATCC 29212 sensitive): 64 µg/mL; MIC ([8]; K. pneumoniae 21856 sensitive): >128 µg/mL; MIC ([9]; S. aureus ATCC 29213 sensitive): >128 µg/mL; MIC [10]: >128 µg/mL; MIC ([11]; E. faecalis ATCC 51299 vanB resistant): 64 µg/mL; MIC ([12]; S.enteritidis8204 sensitive): >128 µg/mL"
"CCSc1nnc(CCCn2cnc3ccccc32)n1-c1ccccc1 [16a, 1-(3-(5-(Ethylthio)-4-phenyl-4H-1,2,4-triazol-3-yl)propyl)-1H-benzimidazole]",> 128 µg/mL,561 µM,343 µM,> 128 µg/mL,> 128 µg/mL,> 128 µg/mL,> 128 µg/mL,> 128 µg/mL,> 128 µg/mL,> 128 µg/mL,> 128 µg/mL,≥ 128 µg/mL,> 128 µg/mL,> 128 µg/mL,> 128 µg/mL,> 128 µg/mL,
"CCCSc1nnc(CCCn2cnc3ccccc32)n1-c1ccccc1 [16b, 1-(3-(4-Phenyl-5-(propylthio)-4H-1,2,4-triazol-3-yl)propyl)1H-benzimidazole]",> 128 µg/mL,390 µM,375 µM,,,,,,,,,,,,,,
"CCSc1nnc(CCCn2cnc3c(N)ncnc32)n1-c1ccccc1 [17a, 9-(3-(5-(Ethylthio)-4-phenyl-4H-1,2,4-triazol-3-yl)propyl)-9H-purin-6-amine]",> 128 µg/mL,619 µM,199 µM,> 128 µg/mL,64 µg/mL,> 128 µg/mL,> 128 µg/mL,> 128 µg/mL,,128 µg/mL,> 128 µg/mL,≥ 128 µg/mL,> 128 µg/mL,> 128 µg/mL,64 µg/mL,> 128 µg/mL,MIC [15]: 32 to 64 µg/mL
"CCCSc1nnc(CCCn2cnc3c(N)ncnc32)n1-c1ccccc1 [17b, 9-(3-(4-Phenyl-5-(propylthio)-4H-1,2,4-triazol-3-yl)propyl)-9H-purin-6-amine]",> 128 µg/mL,686 µM,294 µM,> 128 µg/mL,> 128 µg/mL,> 128 µg/mL,> 128 µg/mL,> 128 µg/mL,> 128 µg/mL,> 128 µg/mL,> 128 µg/mL,≥ 128 µg/mL,> 128 µg/mL,> 128 µg/mL,> 128 µg/mL,> 128 µg/mL,
"CC1(C)S[C@@H]2[C@H](NC(=O)[C@H](N)c3ccccc3)C(=O)N2[C@H]1C(=O)O [Amp, ampicillin, reference compound]",,,,,16 µg/mL,> 128 µg/mL,> 128 µg/mL,> 128 µg/mL,4 µg/mL,> 128 µg/mL,,,> 128 µg/mL,4 µg/mL,,,
